According to ChEMBL document CHEMBL4513216, “Probing the Open Global Health Chemical Diversity Library for Multistage-Active Starting Points for Next-Generation Antimalarials” (ACS Infect Dis, 2020):

Test: Toxicity liver stage against HepG2, at 10uM
Type: cell-based
Design: test concentration 10 uM, cell line HepG2-A16-CD81EGFP
Settings: human, HepG2-A16-CD81EGFP cells; read-out: INHIBITION
Method in brief: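 Uninfected HepG2-A16-CD81EGFP cells, 3 × 10^3 per well, 1536-well, plated on prespotted compound at 10 μM final, parasite-free screening media added to match infected plates; puromycin 10 μM positive, DMSO 0.5% negative; run in parallel with 48 h PbLuc assay at 37 °C, 5% CO2; viability by CellTiter-Glo luminescence, normalized to controls.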

Row | Structure (SMILES) | cytotoxicity at 10 µM [%]
1 | Cc1ccnc(NC(=O)CCNC(=O)c2ccccc2Cl)c1 | -2.66
2 | COc1coc(C(=O)Nc2nc(-c3ccccn3)cs2)cc1=O | 7.31
3 | Cc1cccc(CS(=O)(=O)NCc2nn(C)c3c2COCC3)c1 | -3.02
4 | COC(CNC(=O)c1cn(C)nn1)c1ccccc1C (stereo not given) | -14.5
5 | CN(Cc1cccnc1)[C@@H]1CN(Cc2ccccn2)[C@@H]2CCCO[C@H]12 | -0.0545
6 | COc1ccc(C(C)NC(=O)c2nn(C)c(C)c2Br)cc1 (stereo not given) | 9.18
7 | Clc1ccc2[nH]c3c(c2c1)CCCC3c1nn[nH]n1 (stereo not given) | -4.13
8 | CC(C)(C)C(=O)NCCc1cc(N2CCOCC2)nc(NC2CC2)n1 | 6.68
9 | CC(C)(C)Nc1c(C2CCN(C(=O)C(C)(C)C)CC2)nc2ccccn12 | 6.53
10 | Cc1ccc(S(=O)(=O)N2CCN(CCCO)CC2)s1 | -9.12
11 | Cc1noc(CN(Cc2ccco2)Cc2cccc3c2OCO3)n1 | -2.51
12 | COC(=O)c1ccc(N2CCN(C(=O)C3CCC3)C(C)C2)cc1 (stereo not given) | -4.18
13 | COc1cc(C(=O)O)ccc1OCC(=O)NC(C)c1ccc(F)cc1 (stereo not given) | -1.4
14 | Cc1cc(CN(Cc2ccccc2)CC(O)c2cccs2)on1 (stereo not given) | 5.29
15 | CC(Oc1ccccc1C(F)(F)F)C(=O)NCCCC(N)=O (stereo not given) | -1.73
16 | Cc1cc(C)n(CCC(=O)N2CCCC(n3nc(C)nc3C)C2)n1 (stereo not given) | -5.61
17 | CCOc1cc(CNC(=O)NCc2nc(C)c(C)s2)ccn1 | -2.49
18 | O=S1(=O)CCC(n2cc(CNCC3(c4ccccc4)CC3)cn2)C1 (stereo not given) | 16.5
19 | COc1cc(F)c(S(=O)(=O)NCc2ccnc(N(C)C)n2)cc1OC | -147
20 | CC(NC(=O)Nc1nncs1)C(=O)NC1CCCC1 (stereo not given) | -5.36
21 | Cc1nc(CNC(=O)NC2CCN(c3ncccc3Cl)C2)oc1C (stereo not given) | 2.93
22 | O=C(O)CC1CN(S(=O)(=O)c2cccc(F)c2)c2ccccc21 (stereo not given) | -4.17
23 | CNC(=O)C(C)S(=O)(=O)Cc1csc(-c2cccs2)n1 (stereo not given) | -11.9
24 | CNC(=O)C1CCCN(C(=O)NCCC2Cc3ccccc3C2)C1 (stereo not given) | 15.4
25 | O=C(NCC1CCC2(CC1)OCCO2)c1cccc(-n2cccn2)c1 | 0.477
26 | O=C(COc1ccccc1C(F)(F)F)NCCNC(=O)c1ccccc1 | -9.53
27 | CC(C)N(CC1CCCN(CC(N)=O)C1)C(=O)OC(C)(C)C (stereo not given) | -5.66

Row | Structure (SMILES) | cytotoxicity at 10 µM [%]
28 | Cc1nc(CNC(=O)c2oc3ccccc3c2CN(C)C)oc1C | 9.46
29 | CCc1noc(C(C)N2CCC(NC(=O)c3ccc(C)s3)CC2)n1 (stereo not given) | -9.9
30 | CCN(C(=O)COC)C(c1cccnc1)c1cc(C)cc(C)c1 (stereo not given) | -20.9
31 | Cc1cc(F)ccc1CNCCn1cccn1 | -10.2
32 | O=C(c1ccnn1-c1ccc2ccccn12)N1CCCC1 | -102
33 | Cn1nc(C#N)c2c1CN(C(=O)c1nc[nH]n1)CCC2 | -100
34 | COc1cc(N2CCC3(C2)CN(c2cccnc2)C(=O)CN3C)ncn1 (stereo not given) | -107
35 | CC(C)n1cnc(-c2nc(C(=O)NC3CC3)c3ccccn23)c1 | -102
36 | CS(=O)(=O)NCc1noc2c1CN(C(=O)C1CC1)CC2 | -107
37 | CCOCC1CC2(CCN(Cc3ccccn3)CC2)CO1 (stereo not given) | -0.671
38 | N#CC1(c2ccccc2)CCN(C(=O)CN2C(=O)CCNC2=O)CC1 | 0.172
39 | CCn1cc(-c2c(C)c(C3CCOC(C)(C)C3)nc(N)c2C#N)cn1 (stereo not given) | -10.3
40 | CC[S+]([O-])CCc1nc(CC(C)C)nn1-c1ccc2c(c1)OCCO2 (stereo not given) | 4.24
41 | CN1C(=O)C(c2ccccc2)CC12CCN(CCN)CC2 (stereo not given) | 8.67
42 | CCCc1nc(CN(CC)C(=O)c2ccc3[nH]cnc3c2)no1 | 3.98
43 | C=C(C)COc1cccc(CNC(CC(C)C)c2ncnn2C)c1 (stereo not given) | 1.16
44 | CCC[C@H]1CN(S(C)(=O)=O)C[C@@H]1NC(=O)Cc1ccc(F)cc1C | -7.13
45 | CC(=O)NCCC(=O)N(C/C=C/c1ccccc1)CCO | 4.1
46 | CCc1ncc2c(n1)CN(C(=O)CNC(=O)c1ccccc1)C2 | 2.41
47 | CNC(=O)[C@@H]1C[C@H](n2cc(-c3ccc(Cl)cc3)nn2)CN1 | 5.89
48 | Cc1nn(C)cc1-c1ccnc(N(C)Cc2ccc(F)cc2)n1 | -3.85
49 | COCCNc1cc(-c2ccccc2C(=O)O)c2cc[nH]c2n1 | 2.13
50 | CNc1ccnc(N2C[C@@H](C)[C@](O)(C3CCC3)C2)n1 | -10.1
51 | CN(C)c1ncnc2c1CCN(S(=O)(=O)c1ccccc1C(F)(F)F)C2 | 21.3
52 | Cc1nc(-c2cccc(N3CCC(N4CCCC4)CC3)c2)cs1 | -17.2
53 | COc1ccc([C@@H]2CN(Cc3cccnc3N)C[C@H]2N(C)C)cc1 | 1.54
54 | OC1(CN2CCCCC2)CCN(Cc2c[nH]c(CC3CCCC3)n2)C1 (stereo not given) | -13

Row | Structure (SMILES) | cytotoxicity at 10 µM [%]
55 | CCCc1nnc(N2CCN(c3cccc(C)c3C)CC2)o1 | 9.59
56 | Cc1c(C2CCOC(C)(C)C2)nc(N)c(C#N)c1-c1ccc(O)cc1 (stereo not given) | 22.8
57 | O=C1CC(C(=O)O)C2(CCN(C(=O)NCc3ccc(Cl)cc3)CC2)N1 (stereo not given) | 7.66
58 | Cc1ncnc(NCc2cc3n(n2)CCCN(S(C)(=O)=O)C3)c1C | -8.42
59 | CC(=O)Nc1ccc(CNC2CC(=O)N(Cc3cccc(F)c3)C2)cc1 (stereo not given) | -6.98
60 | CCOCCn1nc(C)cc1C(=O)N1CC[C@](C)(O)[C@H](C)C1 | -6.34
61 | CCC(=O)N1CCN(C(=O)NCCOc2ccc3c(c2)CCC3)CC1 | -7.57
62 | CCN(CC1CCOC1)C(=O)c1cccnc1N1CCOCC1 (stereo not given) | -10.8
63 | CC(NC(=O)NCCCn1ccnc1)c1ccc2c(c1)OCCCO2 (stereo not given) | -15.1
64 | CC(NC(=O)NCCCN1CCCCCC1)c1nncn1C (stereo not given) | -7.1
65 | CS(=O)(=O)N1CCC(C(=O)NCCNc2ncccn2)CC1 | -8.11
66 | CCNc1cc2c(nn1)CCN(C(=O)c1ccc3cc[nH]c3c1)C2 | -6.95
67 | Cc1nn(C)c(N2CCOCC2)c1CNCc1nccs1 | -6.33
68 | O=C(N1CCC(Nc2cccnn2)CC1)C1(c2ccc(F)cc2)CC1 | -12.8
69 | CCn1c(C)cc(C(=O)N2CCCC(c3nc(C)no3)C2)c1C (stereo not given) | -3.39
70 | Cc1ccc(CN(CCCN2CCOCC2)Cc2cnn(C)c2)o1 | -1.06
71 | O=C(C1CCOCC1)N1CCO[C@H]2[C@H](Oc3ccccn3)CC[C@@H]21 | -99.6
72 | CN(C)CCN1CCOCC2(CCCN(C(=O)c3ccoc3)C2)C1 (stereo not given) | 4.87
73 | CCC1=N[C@@]2(CC[C@@H]3CN(CC4CC4)C[C@@H]32)C(=O)N1CC1CC1 | 5.39
74 | O=C(C1=CCCC1)N1CCO[C@H]2[C@@H](Oc3ccccn3)CC[C@@H]21 | 0.179
75 | CCc1ncnc2c1CCN(CC(=O)N(C)C)CC2 | -106
76 | Cc1cccc(CN2CCC3(CC2)CN(c2cccnc2)C(=O)CO3)n1 | -96.1
77 | Cc1noc(C)c1CN1CCO[C@H]2CNC[C@H]21 | 5.4
78 | O=C(NCc1cccs1)[C@@H]1CC[C@@H]2[C@@H](CCN2CC2CCC2)O1 | -10.2
79 | Cc1noc([C@@H]2C[C@H]3OCC[C@H]3N(S(=O)(=O)c3cccnc3)C2)n1 | -12.5
80 | O=C(Nc1ccccc1)[C@H]1C[C@H]2CN(S(=O)(=O)C3CC3)C[C@@H]1O2 | 4.44
